Experimental data from BindingDB's records for doi:10.1021/jm960153q (Rhône-Poulenc Rorer, 1996).

Target: Low-density lipoprotein receptor (Homo sapiens, UniProt P01130)
Test: Concentration at which one-half the maximum Low density lipoprotein receptor up-regulation is observed in HepG2 cells
Outline: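 HepG2 cells in 96-well plates at 10 000 cells/well, grown 3 days to 80% confluence. Compounds added in DMEM with 1% BSA for 24 h at several concentrations. Formaldehyde-fixed cells probed with MAC-C7 (0.5 µg/mL, 60 min, 4 °C), then alkaline phosphatase-linked anti-mouse IgG, then fluorogenic substrate. EC50 is the concentration giving half-maximal upregulation, determined only when upregulation at 3 µM exceeded 40%. Five replicates.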

Chain of Low-density lipoprotein receptor (P01130 whole entry): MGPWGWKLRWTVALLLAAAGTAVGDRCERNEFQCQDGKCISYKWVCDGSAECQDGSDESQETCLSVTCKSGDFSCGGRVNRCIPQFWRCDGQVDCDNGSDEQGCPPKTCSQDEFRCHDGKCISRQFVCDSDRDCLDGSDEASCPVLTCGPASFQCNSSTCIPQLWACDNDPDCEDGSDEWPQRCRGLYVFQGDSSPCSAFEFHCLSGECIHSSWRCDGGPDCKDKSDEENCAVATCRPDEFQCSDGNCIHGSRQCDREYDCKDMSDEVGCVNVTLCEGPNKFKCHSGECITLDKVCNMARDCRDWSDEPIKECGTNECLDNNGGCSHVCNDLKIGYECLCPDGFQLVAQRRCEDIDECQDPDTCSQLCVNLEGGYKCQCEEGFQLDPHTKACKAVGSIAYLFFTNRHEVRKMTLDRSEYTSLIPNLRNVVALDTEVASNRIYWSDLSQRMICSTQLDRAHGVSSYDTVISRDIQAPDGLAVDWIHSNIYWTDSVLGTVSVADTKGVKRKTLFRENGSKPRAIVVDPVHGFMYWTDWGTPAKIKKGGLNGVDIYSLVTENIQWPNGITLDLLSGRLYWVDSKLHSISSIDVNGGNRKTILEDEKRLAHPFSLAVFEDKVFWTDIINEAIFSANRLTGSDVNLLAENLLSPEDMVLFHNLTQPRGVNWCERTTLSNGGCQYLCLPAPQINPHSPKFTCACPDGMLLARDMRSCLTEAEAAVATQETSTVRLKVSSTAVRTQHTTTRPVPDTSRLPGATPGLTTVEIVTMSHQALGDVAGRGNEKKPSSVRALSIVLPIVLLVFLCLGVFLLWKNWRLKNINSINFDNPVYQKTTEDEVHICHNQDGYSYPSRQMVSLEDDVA

SMILES | EC50
Cc1ccc(C(=O)CCCC2CCCCC2)cc1NC(=O)c1cccnc1 [N-[5-(4-Cyclohexyl-butyryl)-2-methyl-phenyl]-nicotinamide] | 2000 nM

Target: not listed separately
Test: Concentration at which one-half of the maximum Low density lipoprotein receptor is upregulated in HepG2 cells

SMILES | EC50
Cc1ccc(NC(=O)CCC2CCCCC2)cc1-c1nc2ccc(O)cc2[nH]1 [3-Cyclohexyl-N-[3-(5-hydroxy-1H-benzoimidazol-2-yl)-4-methyl-phenyl]-propionamide] | 700 nM
Cc1ccc2nc(-c3cc(NC(=O)CCC4CCCCC4)ccc3C)[nH]c2c1 [3-Cyclohexyl-N-[4-methyl-3-(5-methyl-1H-benzoimidazol-2-yl)-phenyl]-propionamide] | 1300 nM
Cc1ccc(NC(=O)CCC2CCCCC2)cc1NC(=O)c1ccc(N)cc1 [4-Amino-N-[5-(3-cyclohexyl-propionylamino)-2-methyl-phenyl]-benzamide] | 3800 nM
Cc1ccc(NC(=O)CCC2CCCCC2)cc1C(=O)Nc1ccc(O)cc1 [5-(3-Cyclohexyl-propionylamino)-N-(4-hydroxy-phenyl)-2-methyl-benzamide] | 7000 nM
CC(=O)Oc1ccc(C(=O)Nc2cc(NC(=O)CCC3CCCCC3)ccc2C)cc1 [Acetic acid 4-[5-(3-cyclohexyl-propionylamino)-2-methyl-phenylcarbamoyl]-phenyl ester] | 2500 nM
Cc1ccc(C(=O)NCCC2CCCCC2)cc1NC(=O)c1ccc(O)cc1 [N-(2-Cyclohexyl-ethyl)-3-(4-hydroxy-benzoylamino)-4-methyl-benzamide] | 2000 nM
Cc1ccc(NC(=O)CCC2CCCCC2)cc1-c1nc2ccccc2[nH]1 [N-[3-(1H-Benzoimidazol-2-yl)-4-methyl-phenyl]-3-cyclohexyl-propionamide] | 1300 nM
Cc1ccc(NC(=O)CCC2CCCCC2)cc1/C=C(\C#N)c1ccc2c(c1)OCO2 [N-[3-((Z)-2-Benzo[1,3]dioxol-5-yl-2-cyano-vinyl)-4-methyl-phenyl]-3-cyclohexyl-propionamide] | 700 nM
Cc1ccc(NC(=O)CCC2CCCCC2)cc1/C=C(\C#N)c1cccnc1 [N-[3-((Z)-2-Cyano-2-pyridin-3-yl-vinyl)-4-methyl-phenyl]-3-cyclohexyl-propionamide] | 1000 nM
Cc1ccc(NC(=O)CCC2CCCCC2)cc1NC(=O)c1cccc(O)c1 [N-[5-(3-Cyclohexyl-propionylamino)-2-methyl-phenyl]-3-hydroxy-benzamide] | 2000 nM
Cc1ccc(NC(=O)CCC2CCCCC2)cc1NC(=O)c1ccc(O)cc1 [N-[5-(3-Cyclohexyl-propionylamino)-2-methyl-phenyl]-4-hydroxy-benzamide] | 1700 nM
Cc1ccc(NC(=O)CCC2CCCCC2)cc1NC(=O)c1ccc(CO)cc1 [N-[5-(3-Cyclohexyl-propionylamino)-2-methyl-phenyl]-4-hydroxymethyl-benzamide] | 7600 nM
Cc1ccc(NC(=O)CCC2CCCCC2)cc1NC(=O)c1ccccc1 [N-[5-(3-Cyclohexyl-propionylamino)-2-methyl-phenyl]-benzamide] | 2000 nM
Cc1ccc(NC(=O)CCC2CCCCC2)cc1NC(=O)c1cccnc1 [N-[5-(3-Cyclohexyl-propionylamino)-2-methyl-phenyl]-nicotinamide] | 1200 nM
Cc1ccc(NC(=O)CCCC2CCCCC2)cc1NC(=O)c1ccc(O)cc1 [N-[5-(4-Cyclohexyl-butyrylamino)-2-methyl-phenyl]-4-hydroxy-benzamide] | 4000 nM
